# Reference: ChEMBL document CHEMBL3286094, “Synthesis and biological evaluation of novel bisbenzimidazoles as Escherichia coli topoisomerase IA inhibitors and potential antibacterial agents” (J Med Chem, 2014)
# Activity calls are given as the source filed them. No cut-off for these calls is given here.
# Tests used:
# Escherichia coli [1] = assay: Antibacterial activity against ampicillin/kanamycin/trimethoprim/tetracyclin/ciprofloxacin/nalidixic acid-resistant Escherichia coli 81 assessed as growth inhibition after 18 to 24 hrs by broth microdilution method; assay type: functional
# Escherichia coli [2] = assay: Antibacterial activity against ampicillin/tetracycline-resistant Escherichia coli IP18 isolated from water source assessed as growth inhibition after 18 to 24 hrs by broth microdilution method
# Escherichia coli [3] = assay: Antibacterial activity against tetracycline/trimethoprim-resistant Escherichia coli IST isolated from water source assessed as growth inhibition after 18 to 24 hrs by broth microdilution method
# Escherichia coli [4] = assay: Inhibition of Escherichia coli DNA gyrase using relaxed pHOT1 plasmid DNA as substrate assessed as inhibition of DNA supercoiling up to 100 uM after 30 mins by agarose gel electrophoresis
# Escherichia coli [5] = assay: Bactericidal activity against ampicillin/chloramphenicol/tetracycline/trimethoprim/ciprofloxacin-resistant Escherichia coli KK45 isolated from water source by agar plating method
# Escherichia coli [6] = assay: Antibacterial activity against chloramphenicol/ampicillin/kanamycin/trimethoprim/ciprofloxacin/nalidixic acid-resistant Escherichia coli 151 assessed as growth inhibition after 18 to 24 hrs by broth microdilution method; assay type: functional
# Escherichia coli [7] = assay: Bactericidal activity against ampicillin/trimethoprim/nalidixic acid-resistant Escherichia coli 118 by agar plating method; assay type: functional
# Escherichia coli [8] = assay: Antibacterial activity against ampicillin/tetracycline/piperacillin-resistant Escherichia coli WB31 isolated from water source assessed as growth inhibition after 18 to 24 hrs by broth microdilution method
# Escherichia coli [9] = assay: Antibacterial activity against gentamicin/kanamycin/tetracycline/nalidixic acid-resistant Escherichia coli 360 assessed as growth inhibition after 18 to 24 hrs by broth microdilution method; assay type: functional
# Homo sapiens = species on record: Homo sapiens; assay: Inhibition of human DNA topoisomerase-1B using supercoiled pHOT1 plasmid DNA as substrate assessed as inhibition of DNA relaxation at 100 uM after 30 mins by agarose gel electrophoresis
# Escherichia coli [10] = assay: Bactericidal activity against ciprofloxacin-resistant Escherichia coli 72 by agar plating method; assay type: functional
# Escherichia coli [11] = assay: Bactericidal activity against cefazolinl/ampicillin/piperacillin/cefuroxime/cefepime/cefotaxime/tetracycline/trimethoprim-resistant Escherichia coli KK16 isolated from water source by agar plating method
# Escherichia coli [12] = assay: Bactericidal activity against multidrug-resistant Escherichia coli IP9 isolated from water source by agar plating method
# Escherichia coli [13] = assay: Antibacterial activity against Escherichia coli ATCC 25922 in iv dosed Balb/c neutropenic thigh infection model assessed as concentration required to cause 1 log10CFU reduction per gram of thigh administered as single bolus dose at 2 hrs post inoculation measured after 24 hrs; assay type: functional
# In short: (§1)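 Neutropenic thigh infection with E. coli ATCC 25922. Compound was dosed at 3 and 5 mg/kg body weight/day. Read-out was thigh bacterial burden, expressed as log reduction and compared with the static level.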
# Escherichia coli [14] = assay: Binding affinity to Escherichia coli DNA topoisomerase-1A by isothermal titration calorimetric analysis in presence of MgCl2/KCl
# In short: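 Isothermal titration calorimetry with sequential injections of EcTopo 1A into the compound solution. Raw heats were corrected using injections of identical amounts of EcTopo 1A into buffer alone. Binding affinity constant and binding free energy were derived from the thermogram.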
# [15] = Binding affinity to d(ATATATATATATAT)2 DNA (unknown origin) by fluorescence spectroscopic analysis
# In short: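 Fluorescence titration of the compound with a poly(AT) DNA sequence, with the binding constant derived from the titration.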
# Escherichia coli [16] = assay: Inhibition of Escherichia coli DNA topoisomerase-1A using supercoiled pHOT1 plasmid DNA as substrate assessed as inhibition of DNA relaxation at 5 to 100 uM after 30 mins by agarose gel electrophoresis in presence of 25 mM MgCl2
# Escherichia coli [17] = assay: Bactericidal activity against gentamicin/kanamycin/tetracycline/nalidixic acid-resistant Escherichia coli 360 by agar plating method; assay type: functional
# Escherichia coli [18] = assay: Antibacterial activity against Escherichia coli ATCC 25922 in Balb/c systemic infection model assessed as increase in survival at 7 mg/kg, iv administered single bolus dose measured every day for 7 days relative to vehicle-treated control; assay type: functional; conditions: ATCC 25922, in Mus musculus, 168 h
# In short: (§2)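 Mice were infected intraperitoneally with E. coli ATCC 25922 suspended in saline. Treatment was a single bolus intravenous tail-vein injection at 3, 5 or 7 mg/kg body weight, dissolved in sterile water. A vehicle-only group served as control. Survival was monitored after infection.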
# Escherichia coli [19] = assay: Antibacterial activity against Escherichia coli ATCC 25922 in iv dosed Balb/c neutropenic thigh infection model assessed as reduction of bacterial burden in thigh administered as single bolus dose at 2 hrs post inoculation measured after 24 hrs; assay type: functional; in short: as §1
# Escherichia coli [20] = assay: Antibacterial activity against Escherichia coli ATCC 25922 in iv dosed Balb/c neutropenic thigh infection model assessed as concentration required to cause 3 log10CFU reduction per gram of thigh administered as single bolus dose at 2 hrs post inoculation measured after 24 hrs; assay type: functional; in short: as §1
# Escherichia coli [21] = assay: Antibacterial activity against Escherichia coli ATCC 25922 in iv dosed Balb/c systemic infection model assessed as increase in survival administered single bolus dose measured every day for 7 days; assay type: functional; in short: as §2
Structure (SMILES),MIC50 (Escherichia coli [1]) [µg/mL],MIC90 (Escherichia coli [1]) [µg/mL],MIC50 (Escherichia coli [2]) [µg/mL],MIC90 (Escherichia coli [2]) [µg/mL],MIC50 (Escherichia coli [3]) [µg/mL],MIC90 (Escherichia coli [3]) [µg/mL],inhibition (Escherichia coli [4]),MBC (Escherichia coli [5]) [µg/mL],MIC50 (Escherichia coli [6]) [µg/mL],MIC90 (Escherichia coli [6]) [µg/mL],MBC (Escherichia coli [7]) [µg/mL],MIC50 (Escherichia coli [8]) [µg/mL],MIC90 (Escherichia coli [8]) [µg/mL],MIC50 (Escherichia coli [9]) [µg/mL],inhibition (Homo sapiens),MBC (Escherichia coli [10]) [µg/mL],MBC (Escherichia coli [11]) [µg/mL],MBC (Escherichia coli [12]) [µg/mL],MBC (Escherichia coli [17]) [µg/mL],MIC90 (Escherichia coli [9]) [µg/mL],other results
COc1ccc(-c2nc3ccc(-c4nc5ccc(N6CCN(c7ncccn7)CC6)cc5[nH]4)cc3[nH]2)cc1OC,16,29.7,16,30.8,16,30.8,inactive,32,16,30.4,8,16,30.2,> 128,Active,32,32,–,–,–,–
CCCN1CCN(c2ccc3nc(-c4ccc5nc(-c6ccc(OCC)cc6)[nH]c5c4)[nH]c3c2)CC1,1,1.6,1,3.4,0.5,1.7,inactive,2,1,1.7,2,0.5,1.7,1,inactive,4,2,4,2,1.6,"Activity (Escherichia coli [13]): 3 mg/kg/day; Ka (Escherichia coli [14]): 6.8 ×10⁶ /M; K [15]: 7 ×10⁷ /M; inhibition (Escherichia coli [16]): Active; survival at 7 mg/kg (Escherichia coli [18]): 75%; Activity (Escherichia coli [19]): Dose-dependent effect; MIC50 (Escherichia coli [19]; ATCC 25922, Thigh): 0.2 µg/mL; Activity (Escherichia coli [20]): 5 mg/kg/day; Activity (Escherichia coli [21]): Dose-dependent effect; ED50 (Escherichia coli [21]; ATCC 25922, in Mus musculus, 168 h): 5 mg/kg"
COc1ccc(-c2nc3ccc(-c4nc5ccc(N6CCN(c7ccncc7)CC6)cc5[nH]4)cc3[nH]2)cc1OC,2,3.1,2,3.7,0.5,0.8,inactive,4,1,1.7,2,2,3.7,1,inactive,2,2,4,2,1.7,–
CCCN1CCN(c2ccc3nc(-c4ccc5nc(-c6ccc(OC)c(OC)c6)[nH]c5c4)[nH]c3c2)CC1,8,14.5,4,7.6,8,14.9,inactive,8,8,15.1,4,8,15.2,8,Active,4,4,16,16,15.2,–
CCOc1ccc(-c2nc3ccc(-c4nc5ccc(N6CCN(CCN(C)C)CC6)cc5[nH]4)cc3[nH]2)cc1,32,60.2,16,30.6,32,60.6,inactive,32,32,61.6,16,16,29.4,64,inactive,64,32,128,128,121,–
CCOc1ccc(-c2nc3ccc(-c4nc5ccc(N6CCN(CC)CC6)cc5[nH]4)cc3[nH]2)cc1,4,6.5,4,7.6,4,3.7,inactive,8,4,6.8,2,4,7.2,3,Active,8,2,8,64,58.1,–
